What was measured:
[1] = tested on: HT-29; experiment: Anticancer activity against human HT-29 cells assessed as cell doubling measured for 72 hrs by DAPI staining based analysis; format: functional
[2] = tested on: NCI-H2052; experiment: Anticancer activity against human NCI-H2052 cells assessed as cell doubling measured for 72 hrs by DAPI staining based analysis; format: functional
[3] = tested on: D283 Med; experiment: Anticancer activity against human D283 Med cells assessed as cell doubling measured for 72 hrs by DAPI staining based analysis; format: functional
[4] = tested on: RL95-2; experiment: Anticancer activity against human RL95-2 cells assessed as cell doubling measured for 72 hrs by DAPI staining based analysis; format: functional
[5] = tested on: HT-1080; experiment: Anticancer activity against human HT-1080 cells assessed as cell doubling measured for 72 hrs by DAPI staining based analysis; format: functional
[6] = tested on: AN3-CA; experiment: Anticancer activity against human AN3-CA cells assessed as cell doubling measured for 72 hrs by DAPI staining based analysis; format: functional
[7] = tested on: SW780; experiment: Anticancer activity against human SW780 cells assessed as cell growth inhibition measured after 72 hrs by DAPI staining based analysis; format: functional
[8] = Anticancer activity against human UM-SCC-12 cells assessed as cell growth inhibition measured after 72 hrs by DAPI staining based analysis; format: functional
[9] = tested on: IGROV-1; experiment: Anticancer activity against human IGROV-1 cells assessed as cell doubling measured for 72 hrs by DAPI staining based analysis; format: functional
[10] = tested on: AGS; experiment: Anticancer activity against human AGS cells assessed as cell growth inhibition measured after 72 hrs by DAPI staining based analysis; format: functional
Outline: (§1)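 Cells were seeded and, after 24 h, DNA content was read as T0. Cells were then exposed to varying drug concentrations for a further 72 h (T72). Fixed cells were DAPI-stained and DNA content measured by automated imaging. T72 values were normalized to T0. GI50 is the concentration giving 50% growth inhibition between T0 and Ymax, obtained by curve fitting.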

[11] = tested on: J82; experiment: Anticancer activity against human J82 cells assessed as cell growth inhibition measured after 72 hrs by DAPI staining based analysis; format: functional
[12] = Anticancer activity against human KPL-1 cells assessed as cell growth inhibition measured after 72 hrs by DAPI staining based analysis; format: functional
[13] = tested on: BT-20; experiment: Anticancer activity against human BT-20 cells assessed as cell growth inhibition measured after 72 hrs by DAPI staining based analysis; format: functional
Outline: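 Cells were seeded, and DNA content at 24 h after seeding (T0) was read by imaging of fixed, DAPI-stained cells. Cells were then exposed to a range of drug concentrations for a further 72 h (T72) and DNA content was read again. T72 values were normalized to T0, and GI50 was taken from curve fits as the concentration giving 50% growth inhibition relative to T0 and Ymax.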

[14] = tested on: NCI-N87; experiment: Anticancer activity against human NCI-N87 cells assessed as cell doubling measured for 72 hrs by DAPI staining based analysis; format: functional
[15] = tested on: COLO 201; experiment: Anticancer activity against human COLO201 cells assessed as cell growth inhibition measured after 72 hrs by DAPI staining based analysis; format: functional
Outline: (§2)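 Cells seeded, DAPI-stained DNA content of fixed cells read by imaging 24 h after seeding (T0), and again after a further 72 h exposure to a range of drug concentrations (T72). T72 values were normalized to T0. Curve fits gave the concentration producing 50% growth inhibition relative to T0 and Ymax (GI50).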

[16] = tested on: SK-MEL-28; experiment: Anticancer activity against human SK-MEL-28 cells assessed as cell growth inhibition measured after 72 hrs by DAPI staining based analysis; format: functional
[17] = tested on: BT-474; experiment: Anticancer activity against human BT-474 cells assessed as cell doubling measured for 72 hrs by DAPI staining based analysis; format: functional
[18] = tested on: NCI-H460; experiment: Antitumor activity against human NCI-H460 cells in xenograft model assessed as tumor growth delay at 125 mg/kg relative to control; format: functional
[19] = tested on: NCI-H1299; experiment: Antitumor activity against human NCI-H1299 cells in xenograft model assessed as tumor growth delay at 125 mg/kg relative to control; format: functional
[20] = tested on: SR; experiment: Anticancer activity against human SR cells assessed as cell doubling measured for 72 hrs by DAPI staining based analysis; format: functional
[21] = tested on: PC-3; experiment: Anticancer activity against human PC-3 cells assessed as cell doubling measured for 72 hrs by DAPI staining based analysis; format: functional
[22] = tested on: MCF7; experiment: Antitumor activity against human MCF7 cells in xenograft model assessed as difference between median time to endpoint time of treated versus control group at 125 mg/kg; format: functional
[23] = tested on: 786-0; experiment: Anticancer activity against human 786-0 cells assessed as cell doubling measured for 72 hrs by DAPI staining based analysis; format: functional
[24] = tested on: 5637; experiment: Anticancer activity against human 5637 cells assessed as cell growth inhibition measured after 72 hrs by DAPI staining based analysis; format: functional; outline: as §1
[25] = tested on: CHL-1; experiment: Anticancer activity against human CHL-1 cells assessed as cell doubling measured for 72 hrs by DAPI staining based analysis; format: functional
[26] = tested on: SK-LMS-1; experiment: Anticancer activity against human SK-LMS-1 cells assessed as cell growth inhibition measured after 72 hrs by DAPI staining based analysis; format: functional
[27] = tested on: 5637; experiment: Anticancer activity against human 5637 cells assessed as cell doubling measured for 72 hrs by DAPI staining based analysis; format: functional
[28] = tested on: Raji; experiment: Anticancer activity against human Raji cells assessed as cell growth inhibition measured after 72 hrs by DAPI staining based analysis; format: functional
[29] = tested on: NCI-H295R; experiment: Anticancer activity against human NCI-H295R cells assessed as cell doubling measured for 72 hrs by DAPI staining based analysis; format: functional
[30] = biological target: Centromere-associated protein E (Homo sapiens, UniProt Q02224, I182L/T183A); experiment: Binding affinity to human CENP-E I182L/T183A mutant assessed as inhibition constant
[31] = tested on: HT-29; experiment: Anticancer activity against human HT-29 cells assessed as cell growth inhibition measured after 72 hrs by DAPI staining based analysis; format: functional
[32] = tested on: SK-N-AS; experiment: Anticancer activity against human SK-N-AS cells assessed as cell growth inhibition measured after 72 hrs by DAPI staining based analysis; format: functional
[33] = Anticancer activity against human SKO-007 cells assessed as cell growth inhibition measured after 72 hrs by DAPI staining based analysis; format: functional
[34] = tested on: JEG-3; experiment: Anticancer activity against human JEG-3 cells assessed as cell doubling measured for 72 hrs by DAPI staining based analysis; format: functional
[35] = tested on: Hep 3B2; experiment: Anticancer activity against human Hep3B cells assessed as cell doubling measured for 72 hrs by DAPI staining based analysis; format: functional
[36] = tested on: MDA-MB-175-VII; experiment: Anticancer activity against human MDA-MB-175-VII cells assessed as cell doubling measured for 72 hrs by DAPI staining based analysis; format: functional
[37] = tested on: NCI-H146; experiment: Anticancer activity against human NCI-H146 cells assessed as cell doubling measured for 72 hrs by DAPI staining based analysis; format: functional
[38] = Antitumor activity against human MV-522 cells in xenograft model assessed as tumor growth delay at 62.5 mg/kg relative to control; format: functional
[39] = tested on: RPMI-6666; experiment: Anticancer activity against human RPMI-6666 cells assessed as cell growth inhibition measured after 72 hrs by DAPI staining based analysis; format: functional
[40] = tested on: ES-2; experiment: Anticancer activity against human ES2 cells assessed as cell growth inhibition measured after 72 hrs by DAPI staining based analysis; format: functional; outline: as §2

Sequence of Centromere-associated protein E (Q02224 whole entry I182L/T183A): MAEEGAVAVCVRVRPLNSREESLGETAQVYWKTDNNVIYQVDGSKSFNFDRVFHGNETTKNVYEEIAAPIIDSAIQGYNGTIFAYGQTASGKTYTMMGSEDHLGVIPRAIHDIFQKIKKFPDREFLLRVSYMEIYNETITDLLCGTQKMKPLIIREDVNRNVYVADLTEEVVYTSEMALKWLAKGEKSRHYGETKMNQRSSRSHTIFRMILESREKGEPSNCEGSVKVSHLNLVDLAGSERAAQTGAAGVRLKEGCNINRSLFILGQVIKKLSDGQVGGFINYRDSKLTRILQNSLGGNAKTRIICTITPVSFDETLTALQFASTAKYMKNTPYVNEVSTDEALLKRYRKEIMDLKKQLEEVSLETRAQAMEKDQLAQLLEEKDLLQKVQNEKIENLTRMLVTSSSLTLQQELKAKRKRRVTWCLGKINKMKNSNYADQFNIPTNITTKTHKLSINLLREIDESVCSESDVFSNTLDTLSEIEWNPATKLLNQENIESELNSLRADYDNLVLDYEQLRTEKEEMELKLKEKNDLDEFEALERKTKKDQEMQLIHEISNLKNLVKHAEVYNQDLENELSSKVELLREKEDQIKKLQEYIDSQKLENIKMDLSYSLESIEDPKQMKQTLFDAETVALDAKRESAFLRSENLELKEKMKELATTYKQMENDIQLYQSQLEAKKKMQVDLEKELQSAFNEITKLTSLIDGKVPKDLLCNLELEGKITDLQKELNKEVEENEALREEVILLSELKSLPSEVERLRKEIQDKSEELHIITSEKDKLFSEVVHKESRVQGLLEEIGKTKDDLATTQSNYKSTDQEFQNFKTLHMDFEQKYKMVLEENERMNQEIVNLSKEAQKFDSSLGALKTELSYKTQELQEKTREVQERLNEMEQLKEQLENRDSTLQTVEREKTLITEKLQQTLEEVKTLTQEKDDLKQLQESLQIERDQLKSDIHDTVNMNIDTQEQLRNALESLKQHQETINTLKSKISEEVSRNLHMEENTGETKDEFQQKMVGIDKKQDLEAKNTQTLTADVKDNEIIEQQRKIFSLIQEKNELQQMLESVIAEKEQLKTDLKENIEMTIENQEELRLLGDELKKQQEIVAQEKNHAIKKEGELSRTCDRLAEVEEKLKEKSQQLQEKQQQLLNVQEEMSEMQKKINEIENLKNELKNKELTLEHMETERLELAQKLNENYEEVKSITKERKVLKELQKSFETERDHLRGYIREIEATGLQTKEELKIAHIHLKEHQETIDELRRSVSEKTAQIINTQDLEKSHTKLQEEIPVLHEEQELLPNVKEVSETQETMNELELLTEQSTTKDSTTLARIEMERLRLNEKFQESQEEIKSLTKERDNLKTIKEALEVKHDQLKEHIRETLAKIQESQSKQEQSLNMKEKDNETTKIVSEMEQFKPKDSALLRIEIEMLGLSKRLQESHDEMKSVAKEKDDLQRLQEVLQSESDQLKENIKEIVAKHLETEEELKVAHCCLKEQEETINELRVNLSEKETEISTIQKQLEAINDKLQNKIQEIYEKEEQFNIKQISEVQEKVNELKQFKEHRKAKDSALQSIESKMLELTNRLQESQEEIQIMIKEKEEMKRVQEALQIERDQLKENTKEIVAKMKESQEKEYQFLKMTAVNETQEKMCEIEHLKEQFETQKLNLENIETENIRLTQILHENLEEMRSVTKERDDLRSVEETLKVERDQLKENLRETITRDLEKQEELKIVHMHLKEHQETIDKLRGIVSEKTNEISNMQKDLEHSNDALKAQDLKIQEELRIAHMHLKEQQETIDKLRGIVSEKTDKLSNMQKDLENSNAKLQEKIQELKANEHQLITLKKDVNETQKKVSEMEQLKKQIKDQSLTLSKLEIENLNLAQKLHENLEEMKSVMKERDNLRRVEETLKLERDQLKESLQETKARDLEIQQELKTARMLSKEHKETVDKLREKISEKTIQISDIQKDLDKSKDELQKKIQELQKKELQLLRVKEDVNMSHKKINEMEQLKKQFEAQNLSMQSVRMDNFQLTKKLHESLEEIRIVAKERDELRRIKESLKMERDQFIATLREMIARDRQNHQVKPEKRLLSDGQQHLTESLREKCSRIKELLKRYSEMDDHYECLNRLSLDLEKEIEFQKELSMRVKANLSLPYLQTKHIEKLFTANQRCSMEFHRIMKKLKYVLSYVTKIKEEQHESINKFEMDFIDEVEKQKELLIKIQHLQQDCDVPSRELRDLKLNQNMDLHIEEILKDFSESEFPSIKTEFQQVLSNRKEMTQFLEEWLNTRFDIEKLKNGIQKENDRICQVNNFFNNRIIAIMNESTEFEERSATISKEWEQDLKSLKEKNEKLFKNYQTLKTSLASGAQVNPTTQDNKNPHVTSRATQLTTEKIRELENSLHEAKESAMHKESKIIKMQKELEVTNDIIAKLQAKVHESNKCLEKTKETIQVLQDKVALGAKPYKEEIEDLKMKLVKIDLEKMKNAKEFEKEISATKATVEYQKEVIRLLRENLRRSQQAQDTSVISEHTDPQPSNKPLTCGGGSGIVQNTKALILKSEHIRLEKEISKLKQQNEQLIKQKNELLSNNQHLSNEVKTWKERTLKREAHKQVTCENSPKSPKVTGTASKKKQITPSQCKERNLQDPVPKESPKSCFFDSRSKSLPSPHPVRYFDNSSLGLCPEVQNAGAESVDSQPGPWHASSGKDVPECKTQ

CC(C)Oc1ccc(C(=O)N[C@H](CNC(=O)CN(C)C)Cc2ccc(-c3cn4cccc([C@H](C)O)c4n3)cc2)cc1Cl [GSK-923295A]
Activity [1]: 4.33
Activity [2]: 2.09
Activity [3]: 1.27
Activity [4]: 2.48
Activity [5]: 3.05
Activity [6]: 1.74
GI50 [7]: 30 nM
GI50 [8]: 33 nM
Activity [9]: 2.69
GI50 [10]: 29 nM
GI50 [11]: 114 nM
GI50 [12]: 31 nM
GI50 [13]: 32 nM
Activity [14]: 2.53
GI50 [15]: 24 nM
GI50 [16]: 31 nM
Activity [17]: 1.17
Activity [18]: 210%
Activity [19]: 76%
Activity [20]: 2.84
Activity [21]: 3.07
Time [22]: 15.8 days
Activity [23]: 2.59
GI50 [24]: 23 nM
Activity [25]: 3.27
GI50 [26]: 30 nM
Activity [27]: 1.43
GI50 [28]: 41 nM
Activity [29]: 1.52
Ki [30]: 61 nM
GI50 [31]: 14 nM
GI50 [32]: 38 nM
GI50 [33]: 60 nM
Activity [34]: 2.9
Activity [35]: 2.37
Activity [36]: 1.15
Activity [37]: 1.2
Activity [38]: 50%
GI50 [39]: 88 nM
GI50 [40]: 30 nM

From ChEMBL document CHEMBL5705890, “Antitumor activity of an allosteric inhibitor of centromere-associated protein-E” (Proc Natl Acad Sci U S A, 2010)
